Measured values: the RNAGym collection of RNA variant scans (doi:10.1126/science.aae0568)
Fewer inactive variants are shown than the library holds.

B1: tRNA (parent)
chain: GUUCCGUUGGCGUAAUGGUAACGCGUCUCCCUCCUAAGGAGAAGACUGCGGGUUCGAGUCCCGUACGGAACG

Variants of: B1
Assay: yeast fitness relative to wild type (ratio to wild type); higher = fitter; tRNA-Arg(CCU), competitive growth, 37 C, YPD
Method in brief: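 A pool of Saccharomyces cerevisiae strains, each with a tRNA-Arg(CCU) gene variant at the native genomic locus, was competed in YPD at 37°C for 24 hours across six parallel replicates. The variants had been chemically synthesised at a 3% per-site mutation rate over 69 sites, and gene amplicons before and after competition were read by 100-nucleotide paired-end sequencing. Darwinian fitness relative to wild type rested on changes in genotype frequencies. Genotypes required ≥ 100 starting reads, and estimates < 0.5 were set to 0.5.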
For GUUCCGUUGGCGUAAUGGUAACGCGACUCCCUCGUAAGGAGAAGACUGCGGGUUCGAGUCCCGUACGGAACG, the yeast fitness was 0.618.
GUUCCGUUGGCGUAAUGGUAACGCGACUCCCUCCUAAGGAGAACACUGCGGGUUCGAGUCCAGUACGGAACG showed a yeast fitness of 0.598.
Variant GUUCCGUUGGCGUAAUGGUAACGCGACUCCCUCCUAAGGAGAACACUGCGGGUUCGAGUCCUGUACGGAACG has a yeast fitness of 0.622.
In the case of GUUCCGUUGGCGUAAUGGUAACGCGACUCCUUCCUAAGGAGAAGACUGCGGGUUCGAGUCCCGUACGAAACG, the yeast fitness is reported as 0.716.
For GUUCCGUUGGCGUAAUGGUAACGCGACUCUCUCCUAUGGAGAAGACUGCGGGUUCGAGUCCCGUACGGAACG, the yeast fitness was ≤ 0.5.
In the case of GUUCCGUUGGCGUAAUGGUAACGCGACUCCCUCCUAAGGACAAGACUGCGGGUUCGAGUCCCGUAAGGACCG, the yeast fitness is reported as 0.663.
GUUCCGUUGGCGUAAUGGUAACGCGACUCCAUCCUAAGGAGAAGACUGCGGGUUCGAGUCCCGUACGGAACG gave a yeast fitness of 0.803.
GUUCCGUUGGCGUAAUGGUAACGCGACUCCUUCCUAAGGAGAAGACUGCGGGUUCGAGUCCCGUACGGAACG gave a yeast fitness of 0.999.
With GUUCCGUUGGCGUAAUGGUAACGCGAUUCCCUGCUUAGGAGAAGACUGCAGGUUCGAGUCCCGUACGGAACG the yeast fitness was ≤ 0.5.
In the case of GUUCCGUUGGCGUAAUGGUAACGCGACUCCGUCCUCAGGAAAAGACUGCGGGUUGGAGUCCCGUACGGAACG, the yeast fitness is reported as ≤ 0.5.
GUUCCGUUGGCGUAAUGGUAACGCGACUCCCUCCUAAGGAGAACACUGCGGGUUCGAGUCCCGUACGGAACG showed a yeast fitness of 0.886.
With GUUCCGUUGGCGUAAUGGUAACGCGACUCCCUCCUAAGGAUAAGACUGCGGGUUUGAGUCCCGUACGGAACG the yeast fitness was ≤ 0.5.
GUUCCGUUGGCGUAAUGGUAACGCGACUCCCUCCUAAGGAGAAGACUGCGGGUUCGAGUCCUGUACGGAACG gave a yeast fitness of 0.934.
GUUCCGUUGGCGUAAUGGUAACGCGACUCCCUCCUAAGGAGAAGACUGCGGGUUCGAGUCCGGUACGGAACG showed a yeast fitness of 0.69.
For GUUCCGUUGGCGUAAUGGUAACGCGACUCCCUCCUAACGAGAAGACGGCGGGUUCGAAUCCCGUACGGAACG, the yeast fitness was ≤ 0.5.
For GUUCCGUUGGCGUAAUGGUAACGCGACUCACUCCUUAGGAGAAGACUGCGGAUUCGAAUCCCGUACGGAACG, the yeast fitness was ≤ 0.5.
GUUCCGUUGGCGUAAUGGUAACGCGACUCCCUCCUAAGGAGAAGACUGCGGGUUCGAAUCCCGUACGGAACG gave a yeast fitness of 0.928.
With GUUCCGUUGGCGUAAUGGUAACGCGAGUCCCUCCUAAGGAGAAGACUGCGGGUUCGAGUCCAGUACGGAACG the yeast fitness was ≤ 0.5.
With GUUCCGUUGGCGUAAUGGUAACGCGAGUCCUUCCUAAGGAGAAGAAUGCGGGUUCGAGUCCCGUCCGAAACG the yeast fitness was 0.626.
In the case of GUUCCGUUGGCGUAAUGGUAACGCGACUCUCUCCUAAGGAGAAGACUGCGGGUACGAGUCCCGUACGGAACG, the yeast fitness is reported as ≤ 0.5.
In the case of GUUCCGUUGGCGUAAUGGUAACGCGACUCCCUCCUAAGGAAAAGACUGCGGGUUCGAGUCCCGUAAGGAACG, the yeast fitness is reported as ≤ 0.5.
In the case of GUUCCGUUGGCGUAAUGGUAACGCGACUCCGUCCUUAGGAGAAGACUGCGGGUUCGAGUCCCGUUCGGAACG, the yeast fitness is reported as 0.681.
In the case of GUUCCGUUGGCGUAAUGGUAACGCGACUCCCUCUUAAGGAGAAGACUGCGGGUUCGAGUCCAGUACGGAACG, the yeast fitness is reported as ≤ 0.5.
In the case of GUUCCGUUGGCGUAAUGGUAACGCGACUCCCUCCUAAGGAGAAGACUGUGGGUUCGAGUUCCGUACGGGACG, the yeast fitness is reported as ≤ 0.5.
In the case of GUUCCGUUGGCGUAAUGGUAACGCGACUCCCUCCUAAGGAGAAGACUGUGGGUUCGAAUCCCGUACGGAACG, the yeast fitness is reported as ≤ 0.5.
Work on GUUCCGUUGGCGUAAUGGUAACGCGACUCACUCCUAAGGAGAAGACUGCGGGUUCGAGUCCCGUCCGGAACG yielded a yeast fitness of 0.511.
In the case of GUUCCGUUGGCGUAAUGGUAACGCGAUUCCCUCCUAAGGAGAAGAGUGCGGGUUCGAGUCCCGUACGGAACG, the yeast fitness is reported as 1.
With GUUCCGUUGGCGUAAUGGUAACGCGACUCCCUCCUAAGGAGAAGACUGAGGGUUCGAGUCCCGUACGGAACG the yeast fitness was 0.637.
GUUCCGUUGGCGUAAUGGUAACGCGAUUCCCUCCUAAGGAAAAGACUGCGGGUUCGAGUCCCGUGCGGAACG gave a yeast fitness of 0.534.
For GUUCCGUUGGCGUAAUGGUAACGCGACUCCCUCCUAAGGAGAAGACUGCGGGUUGGAGUCCCGUACGGAACG, the yeast fitness was 0.571.
For GUUCCGUUGGCGUAAUGGUAACGCGACUCCCUCCUAAGGAGAAGACUGUGGGUUCGAGUCGCGUACGGAACG, the yeast fitness was ≤ 0.5.
With GUUCCGUUGGCGUAAUGGUAACGCGACUCCCUCCUAAGGAGAAGACUGUGGGUUCGAGUCCCGUGCGGAACG the yeast fitness was ≤ 0.5.
In the case of GUUCCGUUGGCGUAAUGGUAACGCGACUCCCUCCUAAGGAGAAGACUGUGGGUUCGAGUCCCGUCCGGAACG, the yeast fitness is reported as 0.742.
For GUUCCGUUGGCGUAAUGGUAACGCGACUCCCUCCUAAGGAGAAGACUGCGGGUUCGAGUCCCCUACGGAACG, the yeast fitness was 0.683.
In the case of GUUCCGUUGGCGUAAUGGUAACGCGACUCCCUCCUAAGGAGAAGACUGCGGGUUCGAGUCCCAUACGGAACG, the yeast fitness is reported as 0.86.
GUUCCGUUGGCGUAAUGGUAACGCGACUCCCUCCUAAGGAGAAGACUGCGGGUUCGAGUGCCGUACGGAACG showed a yeast fitness of 0.691.
In the case of GUUCCGUUGGCGUAAUGGUAACGCGACUCCCUCCUAAGGAGAAGACUGCGGGUUAGUGUCCCGUACGGAACG, the yeast fitness is reported as ≤ 0.5.
Variant GUUCCGUUGGCGUAAUGGUAACGCGACUCCCUCCUAAGCAGAAGACUGCGGGUUCGAGUCCCGUACGGAACG has a yeast fitness of 0.751.
For GUUCCGUUGGCGUAAUGGUAACGCGACUCCCUCCUAAGGAGAAGACUGCGGGUUCGAGUCCUGUACAGAACG, the yeast fitness was 0.648.
In the case of GUUCCGUUGGCGUAAUGGUAACGCGACUCCCUCCUAAGGAGAAGACUGUGGCUUCGAGUCCCGUACGGAACG, the yeast fitness is reported as ≤ 0.5.
GUUCCGUUGGCGUAAUGGUAACGCGACUCGCUUCUAAGGAGAAGACUGCGGGUUCGAGUCCCGUACGGAACG showed a yeast fitness of 0.604.
With GUUCCGUUGGCGUAAUGGUAACGCGACUCCCUCCUAAGGAGAAGACUGCGGGUUCGAGUCCCGUAAGGCACG the yeast fitness was ≤ 0.5.
For GUUCCGUUGGCGUAAUGGUAACGCGACUCCCUCCUAAGGAGAAGACUGGGGGUUCGAGUCCCGUACGGCACG, the yeast fitness was 0.6.
With GUUCCGUUGGCGUAAUGGUAACGCGACUCCCUCCUAACGAGAAGUCUGCGGGUUUGAGUCCCGUACGGAACG the yeast fitness was ≤ 0.5.
GUUCCGUUGGCGUAAUGGUAACGCGACUCCCUCCUAAGGAGAAGAUUGCGGGUUCGAGUCCCGUCCGGAACG gave a yeast fitness of 0.631.
For GUUCCGUUGGCGUAAUGGUAACGCGACUCCGUCCUAAGGAGAAGACUGCGGGUUCGAGUCCUGUACGGAACG, the yeast fitness was 0.647.
GUUCCGUUGGCGUAAUGGUAACGCGACUCCCUCCUAAGGAGAAGACUGCGGGUUCGAGUCUCGUACGGAACG gave a yeast fitness of 0.817.
GUUCCGUUGGCGUAAUGGUAACGCGACUCCCUCCUAAGGAGAAGACUGCGGGUUCGAGUCACGUACGGAACG showed a yeast fitness of 0.656.
For GUUCCGUUGGCGUAAUGGUAACGCGACUCCCUCCUAAGGAGAACACUGCGGGUUCGAGUCCCGUACUGAACG, the yeast fitness was 0.593.
With GUUCCGUUGGCGUAAUGGUAACGCGACUGCCUCCUAAGGAGAAGACUGCGGGUUCGAAUCCCGUACGGACCG the yeast fitness was 0.631.
For GUUCCGUUGGCGUAAUGGUAACGCGACUCCAUCCUAUGGAGAUGACUGCGGGUUCGAGUCCCGUACGGAACG, the yeast fitness was ≤ 0.5.
With GUUCCGUUGGCGUAAUGGUAACGCGACUCCCUCUUAAGGAGAAGACUGCAGGUUCGAGUCCCGUACGGUACG the yeast fitness was ≤ 0.5.
GUUCCGUUGGCGUAAUGGUAACGCGACUCCCUACUAGGGAGAAGACUGCGGGUUCGAGUCCCGUACGGAACG gave a yeast fitness of 0.581.
GUUCCGUUGGCGUAAUGGUAACGCGACUCCCUCCUAAGGAGAAGAUUGCGGGUUCGAGUCCCGUACGGAACG showed a yeast fitness of 0.874.
GUUCCGUUGGCGUAAUGGUAACGCGACUCCCUCGUAAGGAGAAGGCUGCGGGUUCGAGUCCCGUACGGAACG showed a yeast fitness of 0.517.
Work on GUUCCGUUGGCGUAAUGGUAACGCGACUCCCUCCUAAGGAGAAGACUAGGGGUUCGAGUCCCGUACGGAACG yielded a yeast fitness of 0.552.
Variant GUUCCGUUGGCGUAAUGGUAACGCGACUCCCUCCUAAGGAGAACACUGCGGGUUCGAGUCCCGUACGCAACG has a yeast fitness of 0.563.
In the case of GUUCCGUUGGCGUAAUGGUAACGCGACUCCCUCCUAACGAGAAGACGGCGGGUUCGAGUCCCGUACGGAACG, the yeast fitness is reported as ≤ 0.5.
In the case of GUUCCGUUGGCGUAAUGGUAACGCGACUCCCUCCUAAGCAGAAGACUACGGGUUCGAGUGCCGUACGGAACG, the yeast fitness is reported as ≤ 0.5.
In the case of GUUCCGUUGGCGUAAUGGUAACGCGACUCACUCCUAAGGAGAAGACUGCGGGUUCGAGUCCUGUACGGAACG, the yeast fitness is reported as 0.585.
Variant GUUCCGUUGGCGUAAUGGUAACGCGACUCGCUCCUAACGAGUAGACUGCGGGUUCGACUCCCGUACGGAACG has a yeast fitness of 0.759.
With GUUCCGUUGGCGUAAUGGUAACGCGACUCCCUCUUAAGGAGAAGACUGGGGGUUCGAGUCCCGUAAGGAACG the yeast fitness was ≤ 0.5.
Work on GUUCCGUUGGCGUAAUGGUAACGCGACUCUCUCCUAAGGAGAAGACUGCGGGUUCGAGUCCCGUACGGAACG yielded a yeast fitness of 0.787.
For GUUCCGUUGGCGUAAUGGUAACGCGACUCCGUCCUUAGGAGAAGACUGCGGGUCGGAGUCCCGUACGGAACG, the yeast fitness was ≤ 0.5.
With GUUCCGUUGGCGUAAUGGUAACGCGACUCCCUCCUAAGGAGAAGACUGGGGGUUCGAGUCACGUACGGAACG the yeast fitness was ≤ 0.5.
With GUUCCGUUGGCGUAAUGGUAACGCGACUCCCUCCUAAGGAAAAGACUGCGGGUUCGAGUCCCGUACGGAACG the yeast fitness was 0.818.
In the case of GUUCCGUUGGCGUAAUGGUAACGCGACUCCCUCCUAAGGAGAAGACUGCGGAUUCGAGUCCCGUACGGAUCG, the yeast fitness is reported as ≤ 0.5.
For GUUCCGUUGGCGUAAUGGUAACGCGACUCCCUCCUAAGGAGAAGACUGCGGGUUCGAGUCCCGUACUGAACG, the yeast fitness was 0.632.
With GUUCCGUUGGCGUAAUGGUAACGCGACUCCCUCCUAAGGAGAAGACUGCGGGUUCGAGUCCCGUACCGAACG the yeast fitness was 0.829.
GUUCCGUUGGCGUAAUGGUAACGCGACUCCCUCGUAAGGAGAAGACUGCGGGUUCGUGUCCUGUACGGAACG gave a yeast fitness of 0.582.
With GUUCCGUUGGCGUAAUGGUAACGCGAUUCCCUCCUAAGGAGAAGACUGAGGGUUCGAGUCCCGCACGGAACG the yeast fitness was ≤ 0.5.
With GUUCCGUUGGCGUAAUGGUAACGCGACUCCCUCUUAAGGAGAAGACGGCGGGUUCGAGUCCCGAACGGAACG the yeast fitness was ≤ 0.5.
GUUCCGUUGGCGUAAUGGUAACGCGACUCCCUCCUAAGGAGAACACUGCGGGUUCGAGUCCCGUGCGGAACG showed a yeast fitness of 0.573.
With GUUCCGUUGGCGUAAUGGUAACGCGACUCACUCAUAAGGAGAAGACUCCGGGUUCGAGUCCCGUACGUAACG the yeast fitness was ≤ 0.5.
Work on GUUCCGUUGGCGUAAUGGUAACGCGACUCCCUCCUAAGGAGAAGACUGGGGGUUCGAGUCCCGUACGGACCG yielded a yeast fitness of 0.574.
